Experimental data: ChEMBL document CHEMBL5038590, “Discovery of G Protein-Biased Ligands against 5-HT7R” (J Med Chem, 2021)

Legend:
[1] = AUClast in ICR mouse plasma at 10 mg/kg, ip measured upto 8 hrs by LC-MS/MS analysis; assay type: ADME, organism-based; design: route intraperitoneal, dose 10 mg/kg, time <=8
Summary of the method: (§1)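 Male ICR mice, 7–8 weeks, 30 ± 5 g; single dose 1 mg/kg iv or 10 mg/kg ip (n = 4 each). Carotid artery blood at 0, 0.08 (iv only), 0.25, 0.5, 1, 2, 4, 6, 8 h. Plasma precipitated with acetonitrile containing internal standard, quantified by LC–MS/MS. Parameters by non-compartmental analysis; AUClast by trapezoidal rule; values mean ± SD.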

[2] = biological target: T1, 5-hydroxytryptamine receptor 1A (Homo sapiens, UniProt P08908); experiment: Binding affinity to 5-HT1AR (unknown origin)
T1 sequence (P08908 whole entry): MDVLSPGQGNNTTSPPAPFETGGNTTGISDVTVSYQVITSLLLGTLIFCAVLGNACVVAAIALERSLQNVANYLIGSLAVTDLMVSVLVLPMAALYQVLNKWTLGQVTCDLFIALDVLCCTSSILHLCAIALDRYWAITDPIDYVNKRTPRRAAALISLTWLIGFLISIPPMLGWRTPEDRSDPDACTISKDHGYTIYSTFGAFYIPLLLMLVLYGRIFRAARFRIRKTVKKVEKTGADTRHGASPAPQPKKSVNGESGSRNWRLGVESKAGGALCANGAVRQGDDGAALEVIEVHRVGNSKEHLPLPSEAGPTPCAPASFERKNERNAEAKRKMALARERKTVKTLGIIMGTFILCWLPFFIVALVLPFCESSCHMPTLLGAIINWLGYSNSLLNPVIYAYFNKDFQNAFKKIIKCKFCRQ
Summary of the method: (§2)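 Run by the NIMH Psychoactive Drug Screening Program as competition radioligand binding on crude membranes of cells expressing the recombinant receptor. Eleven dilutions (0.05 nM–50 μM, prepared at 5× assay concentration) were made in 50 mM Tris-HCl, 10 mM MgCl₂, 1 mM EDTA, pH 7.4. Incubation was 1.5 h at rt in the dark, followed by GF/B filtration (0.3% PEI) and scintillation counting. IC₅₀ was converted to Ki; at least triplicate.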

[3] = biological target: 5-hydroxytryptamine receptor 7 (Homo sapiens, UniProt P34969)
CYP2C9 = CYP2C9 (Homo sapiens, UniProt P11712); experiment: Inhibition of CYP2C9 in human liver microsomes assessed as remaining activity at 10 uM using diclofenac as substrate preincubated for 5 mins followed by addition of NADPH generating system and incubated for 15 mins by LC/MS relative to control; assay type: ADME; details: probe diclofenac, time 20 min, read-out: Activity
Summary of the method: (§3)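 Human liver microsomes (0.25 mg/mL) in 0.1 M phosphate pH 7.4 with a five-substrate cocktail: phenacetin 50 μM, diclofenac 10 μM, S-mephenytoin 100 μM, dextromethorphan 5 μM, midazolam 2.5 μM. Compound at 0 (control) or 10 μM. Preincubated 5 min at 37 °C, NADPH-generating system added, 15 min at 37 °C. Stopped with acetonitrile plus internal standard; substrate metabolites measured by LC/MS.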

[4] = biological target: 5-hydroxytryptamine receptor 1E (Homo sapiens, UniProt P28566); experiment: Binding affinity to 5-HT1ER (unknown origin); summary of the method: as §2
[5] = biological target: T2, 5-hydroxytryptamine receptor 2C (Homo sapiens, UniProt P28335); experiment: Binding affinity to 5-HT2CR (unknown origin); summary of the method: as §2
T2 sequence (P28335 whole entry): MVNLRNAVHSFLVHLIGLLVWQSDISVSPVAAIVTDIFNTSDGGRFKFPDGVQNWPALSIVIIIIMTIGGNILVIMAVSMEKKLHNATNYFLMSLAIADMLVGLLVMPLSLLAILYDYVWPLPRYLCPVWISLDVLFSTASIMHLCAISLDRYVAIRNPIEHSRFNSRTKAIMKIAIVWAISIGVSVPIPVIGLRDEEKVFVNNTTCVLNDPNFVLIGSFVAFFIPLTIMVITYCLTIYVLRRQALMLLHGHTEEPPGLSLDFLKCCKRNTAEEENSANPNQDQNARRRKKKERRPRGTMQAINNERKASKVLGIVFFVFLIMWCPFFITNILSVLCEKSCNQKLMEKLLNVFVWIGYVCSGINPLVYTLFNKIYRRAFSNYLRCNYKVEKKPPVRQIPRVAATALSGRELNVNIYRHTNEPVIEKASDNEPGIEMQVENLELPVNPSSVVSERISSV

[6] = biological target: T3, 5-hydroxytryptamine receptor 3A (Homo sapiens, UniProt P46098); experiment: Binding affinity to 5-HT3R (unknown origin); summary of the method: as §2
T3 sequence (P46098 whole entry): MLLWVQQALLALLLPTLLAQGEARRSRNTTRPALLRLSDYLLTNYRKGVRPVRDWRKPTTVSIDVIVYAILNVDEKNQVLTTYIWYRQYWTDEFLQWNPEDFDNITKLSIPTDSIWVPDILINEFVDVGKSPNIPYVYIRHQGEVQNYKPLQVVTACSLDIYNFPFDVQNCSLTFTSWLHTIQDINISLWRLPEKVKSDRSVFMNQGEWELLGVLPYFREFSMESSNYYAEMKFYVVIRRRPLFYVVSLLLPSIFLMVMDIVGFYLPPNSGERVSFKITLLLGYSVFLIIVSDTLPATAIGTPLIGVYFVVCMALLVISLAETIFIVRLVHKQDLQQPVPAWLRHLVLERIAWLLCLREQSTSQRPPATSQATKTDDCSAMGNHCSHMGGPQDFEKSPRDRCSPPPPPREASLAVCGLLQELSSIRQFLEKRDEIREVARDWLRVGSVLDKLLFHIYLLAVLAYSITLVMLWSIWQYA

CYP3A4 = CYP3A4 (Homo sapiens, UniProt P08684); experiment: Inhibition of CYP3A4 in human liver microsomes assessed as remaining activity at 10 uM using midazolam as substrate preincubated for 5 mins followed by addition of NADPH generating system and incubated for 15 mins by LC/MS relative to control; assay type: ADME; details: probe midazolam, time 20 min, read-out: Activity; summary of the method: as §3
[7] = biological target: 5-hydroxytryptamine receptor 1D (Homo sapiens, UniProt P28221); experiment: Binding affinity to 5-HT1DR (unknown origin); summary of the method: as §2
[8] = MRTinfinity in ICR mouse plasma at 1 mg/kg, iv measured upto 8 hrs by LC-MS/MS analysis; assay type: ADME, organism-based; summary of the method: as §1
[9] = biological target: 5-hydroxytryptamine receptor 2A (Homo sapiens, UniProt P28223); experiment: Binding affinity to 5-HT2AR (unknown origin); summary of the method: as §2
Mus musculus = experiment: Effect on wild type mouse assessed as time taken for duration of self grooming at 5 mg/kg, ip pretreated for 10 mins in presence of SB269970 followed by compound addition and measured after 30 mins under 40 lux lighting (reference value: 43.7 +/- 10.8 sec); assay type: functional; details: 0.5 h

Sequence of 5-hydroxytryptamine receptor 7 (P34969 whole entry): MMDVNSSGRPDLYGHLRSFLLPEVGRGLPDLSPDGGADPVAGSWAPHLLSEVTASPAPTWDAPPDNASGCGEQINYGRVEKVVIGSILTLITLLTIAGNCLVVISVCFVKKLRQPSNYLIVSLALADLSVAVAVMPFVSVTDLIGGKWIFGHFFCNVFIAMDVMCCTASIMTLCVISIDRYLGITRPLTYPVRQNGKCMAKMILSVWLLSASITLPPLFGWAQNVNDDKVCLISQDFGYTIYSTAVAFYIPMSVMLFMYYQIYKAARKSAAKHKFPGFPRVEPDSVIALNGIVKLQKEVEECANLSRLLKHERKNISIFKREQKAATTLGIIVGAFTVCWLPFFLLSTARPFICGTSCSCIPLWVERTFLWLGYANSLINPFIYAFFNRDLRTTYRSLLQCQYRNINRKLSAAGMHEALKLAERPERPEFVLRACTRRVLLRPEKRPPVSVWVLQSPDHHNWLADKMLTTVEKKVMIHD
Sequence of 5-hydroxytryptamine receptor 1D (P28221 whole entry): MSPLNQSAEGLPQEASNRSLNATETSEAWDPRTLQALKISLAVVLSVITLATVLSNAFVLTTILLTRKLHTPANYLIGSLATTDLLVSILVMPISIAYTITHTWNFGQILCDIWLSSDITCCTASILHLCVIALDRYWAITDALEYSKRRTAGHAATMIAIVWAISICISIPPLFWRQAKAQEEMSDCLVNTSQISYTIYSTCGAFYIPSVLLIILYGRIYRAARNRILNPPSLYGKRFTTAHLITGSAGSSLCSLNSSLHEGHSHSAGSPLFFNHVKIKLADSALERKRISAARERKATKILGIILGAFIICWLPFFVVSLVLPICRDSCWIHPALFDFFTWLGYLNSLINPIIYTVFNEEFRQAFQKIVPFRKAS
Sequence of 5-hydroxytryptamine receptor 1E (P28566 whole entry): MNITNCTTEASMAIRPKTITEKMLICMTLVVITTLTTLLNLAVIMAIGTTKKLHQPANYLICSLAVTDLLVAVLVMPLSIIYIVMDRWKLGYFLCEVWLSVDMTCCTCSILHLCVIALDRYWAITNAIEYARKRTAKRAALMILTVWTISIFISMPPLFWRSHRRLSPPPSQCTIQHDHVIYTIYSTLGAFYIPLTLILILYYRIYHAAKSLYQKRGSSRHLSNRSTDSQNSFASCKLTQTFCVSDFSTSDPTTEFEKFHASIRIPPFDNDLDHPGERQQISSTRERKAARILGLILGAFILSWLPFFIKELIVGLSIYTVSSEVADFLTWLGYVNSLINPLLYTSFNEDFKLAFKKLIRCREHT
Sequence of 5-hydroxytryptamine receptor 2A (P28223 whole entry): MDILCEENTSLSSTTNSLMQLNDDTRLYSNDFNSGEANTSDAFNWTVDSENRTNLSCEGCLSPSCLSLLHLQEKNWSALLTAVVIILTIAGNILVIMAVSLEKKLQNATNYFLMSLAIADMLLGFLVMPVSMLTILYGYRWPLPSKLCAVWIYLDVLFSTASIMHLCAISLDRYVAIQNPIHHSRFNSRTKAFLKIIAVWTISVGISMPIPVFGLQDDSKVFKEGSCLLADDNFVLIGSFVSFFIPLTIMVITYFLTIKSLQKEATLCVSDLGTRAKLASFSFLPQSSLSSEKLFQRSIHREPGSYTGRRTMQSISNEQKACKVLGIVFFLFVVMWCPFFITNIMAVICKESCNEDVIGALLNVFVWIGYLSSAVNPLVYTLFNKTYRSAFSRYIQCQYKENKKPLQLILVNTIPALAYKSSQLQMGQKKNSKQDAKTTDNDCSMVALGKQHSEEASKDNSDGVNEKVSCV
Sequence of CYP3A4 (P08684 whole entry): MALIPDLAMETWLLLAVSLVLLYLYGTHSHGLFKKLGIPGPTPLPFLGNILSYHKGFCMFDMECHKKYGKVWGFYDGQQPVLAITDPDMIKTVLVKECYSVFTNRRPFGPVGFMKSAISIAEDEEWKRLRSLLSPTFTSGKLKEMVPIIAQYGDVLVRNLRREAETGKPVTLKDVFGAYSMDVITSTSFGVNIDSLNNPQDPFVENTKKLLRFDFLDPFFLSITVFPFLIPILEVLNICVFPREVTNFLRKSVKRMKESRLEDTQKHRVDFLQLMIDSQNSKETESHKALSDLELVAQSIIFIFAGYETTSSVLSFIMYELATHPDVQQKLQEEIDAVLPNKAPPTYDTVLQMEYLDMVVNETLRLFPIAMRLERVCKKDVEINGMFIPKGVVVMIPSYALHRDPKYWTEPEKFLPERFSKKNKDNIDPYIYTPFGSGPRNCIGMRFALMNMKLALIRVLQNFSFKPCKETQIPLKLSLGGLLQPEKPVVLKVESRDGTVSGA
Sequence of CYP2C9 (P11712 whole entry): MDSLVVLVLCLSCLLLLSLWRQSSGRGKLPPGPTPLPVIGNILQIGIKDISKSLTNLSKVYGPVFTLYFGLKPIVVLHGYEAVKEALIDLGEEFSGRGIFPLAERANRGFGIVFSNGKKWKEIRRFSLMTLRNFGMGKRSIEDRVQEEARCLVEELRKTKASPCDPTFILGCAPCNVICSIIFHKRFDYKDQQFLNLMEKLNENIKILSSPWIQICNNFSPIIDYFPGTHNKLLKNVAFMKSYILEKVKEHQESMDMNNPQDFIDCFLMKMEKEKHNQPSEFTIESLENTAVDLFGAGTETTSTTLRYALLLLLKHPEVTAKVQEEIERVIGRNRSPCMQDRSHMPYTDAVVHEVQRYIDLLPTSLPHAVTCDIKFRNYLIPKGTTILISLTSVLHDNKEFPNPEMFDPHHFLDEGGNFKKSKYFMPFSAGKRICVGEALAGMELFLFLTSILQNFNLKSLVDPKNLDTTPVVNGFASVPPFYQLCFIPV

Q: For CCNCCc1ccc(Cl)c(-c2ccccc2OC)c1.Cl, which AUC(0-t) at 8 h [1] is on record?
A: 442 ng·h/mL

Q: What about the Ki [2] of the same compound?
A: 52 nM

Q: What about the EC50 [3] of the same compound?
A: 180 nM

Q: And the activity at 0.25 h, 10 µM (CYP2C9)?
A: > 100%

Q: And the Ki [4]?
A: 2600 nM

Q: What about the Ki [5] of the same compound?
A: > 10000 nM

Q: What about the Ki [6] of the same compound?
A: > 10000 nM

Q: What about the activity at 0.25 h, 10 µM (CYP3A4) of the same compound?
A: 98.5%

Q: And the Ki [7]?
A: 5.3 nM

Q: What about the MRT inf [8] of the same compound?
A: 42 min

Q: What about the Ki [9] of the same compound?
A: 520 nM

Q: And the Time (Mus musculus)?
A: 70.8 s
